From the M2OR odorant receptor database
Where a chain is given by its changes, count along the chain named.

What was measured:
Settings in all cases: stereoisomer not certain
OR4S2 (Homo sapiens) = biological target: T1, OR4S2 (Homo sapiens) (UniProt Q8NH73)
T1 sequence (whole entry): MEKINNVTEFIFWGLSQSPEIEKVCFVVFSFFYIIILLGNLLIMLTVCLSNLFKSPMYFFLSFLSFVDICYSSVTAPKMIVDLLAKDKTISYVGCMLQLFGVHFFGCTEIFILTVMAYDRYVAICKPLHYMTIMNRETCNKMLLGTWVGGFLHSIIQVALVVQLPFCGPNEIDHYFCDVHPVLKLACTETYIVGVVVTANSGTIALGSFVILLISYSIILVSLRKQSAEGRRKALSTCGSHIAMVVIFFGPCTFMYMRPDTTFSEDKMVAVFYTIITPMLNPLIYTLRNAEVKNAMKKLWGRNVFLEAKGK
Outline: (§1)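 Each entry records the cell line, G-protein, co-transfected protein and tags used. Methods varied with the source, often transient luciferase assays in mammalian cell lines. A receptor–molecule pair is called responsive (active) if the original authors judged its signal statistically different from baseline and non-responsive (inactive) otherwise.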

OR4X1 (Homo sapiens) = biological target: T2, OR4X1 (Homo sapiens) (UniProt Q8NH49)
T2 sequence (whole entry): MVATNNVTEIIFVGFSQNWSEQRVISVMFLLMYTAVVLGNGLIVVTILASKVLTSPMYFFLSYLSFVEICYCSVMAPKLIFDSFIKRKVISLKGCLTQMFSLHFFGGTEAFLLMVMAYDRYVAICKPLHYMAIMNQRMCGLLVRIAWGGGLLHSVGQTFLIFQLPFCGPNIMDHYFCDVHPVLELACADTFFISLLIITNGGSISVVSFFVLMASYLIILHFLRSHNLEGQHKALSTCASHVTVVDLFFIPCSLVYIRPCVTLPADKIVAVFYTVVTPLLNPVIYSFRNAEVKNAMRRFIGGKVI
Outline: as §1

OR4X2 (Homo sapiens) = biological target: T3, OR4X2 (Homo sapiens) (UniProt Q8NGF9)
T3 sequence (whole entry): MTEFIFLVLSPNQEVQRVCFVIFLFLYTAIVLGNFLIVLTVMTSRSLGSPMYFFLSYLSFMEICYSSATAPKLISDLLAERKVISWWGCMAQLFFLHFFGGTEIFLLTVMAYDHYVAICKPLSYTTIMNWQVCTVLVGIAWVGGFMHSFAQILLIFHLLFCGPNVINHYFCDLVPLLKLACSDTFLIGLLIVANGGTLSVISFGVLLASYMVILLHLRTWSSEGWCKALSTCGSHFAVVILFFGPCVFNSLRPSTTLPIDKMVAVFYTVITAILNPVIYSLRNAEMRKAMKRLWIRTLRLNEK
Outline: as §1

OR51A2 (Homo sapiens) = biological target: T4, OR51A2 (Homo sapiens) (UniProt Q8NGJ7)
T4 sequence (whole entry): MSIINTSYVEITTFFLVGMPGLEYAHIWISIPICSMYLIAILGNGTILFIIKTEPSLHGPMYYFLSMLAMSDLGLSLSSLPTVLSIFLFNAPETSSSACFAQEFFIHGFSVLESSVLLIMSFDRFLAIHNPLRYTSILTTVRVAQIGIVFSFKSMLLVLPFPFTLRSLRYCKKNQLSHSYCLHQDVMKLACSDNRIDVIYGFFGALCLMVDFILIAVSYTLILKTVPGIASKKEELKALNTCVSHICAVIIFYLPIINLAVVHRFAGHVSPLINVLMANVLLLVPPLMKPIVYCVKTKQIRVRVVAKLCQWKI
Outline: as §1

OR51A4 (Homo sapiens) = biological target: T5, OR51A4 (Homo sapiens) (UniProt Q8NGJ6)
T5 sequence (whole entry): T4 sequence (whole entry) with G59E, T94I, S97N, S167N, P227L, E235Q, G267R, M288T, K289N, W311R
Outline: as §1

OR51A7 (Homo sapiens) = biological target: T6, OR51A7 (Homo sapiens) (UniProt Q8NH64)
T6 sequence (whole entry): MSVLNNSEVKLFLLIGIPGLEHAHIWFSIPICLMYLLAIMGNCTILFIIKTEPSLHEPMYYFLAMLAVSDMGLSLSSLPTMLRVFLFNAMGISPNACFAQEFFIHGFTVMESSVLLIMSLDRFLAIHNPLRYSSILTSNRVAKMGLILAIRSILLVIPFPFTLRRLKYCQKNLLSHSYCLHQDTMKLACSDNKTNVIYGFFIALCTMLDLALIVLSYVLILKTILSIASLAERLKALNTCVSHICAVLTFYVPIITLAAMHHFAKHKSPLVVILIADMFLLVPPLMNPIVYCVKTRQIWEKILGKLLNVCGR
Outline: as §1

OR51B2 (Homo sapiens) = biological target: T7, OR51B2 (Homo sapiens) (UniProt Q9Y5P1)
T7 sequence (whole entry): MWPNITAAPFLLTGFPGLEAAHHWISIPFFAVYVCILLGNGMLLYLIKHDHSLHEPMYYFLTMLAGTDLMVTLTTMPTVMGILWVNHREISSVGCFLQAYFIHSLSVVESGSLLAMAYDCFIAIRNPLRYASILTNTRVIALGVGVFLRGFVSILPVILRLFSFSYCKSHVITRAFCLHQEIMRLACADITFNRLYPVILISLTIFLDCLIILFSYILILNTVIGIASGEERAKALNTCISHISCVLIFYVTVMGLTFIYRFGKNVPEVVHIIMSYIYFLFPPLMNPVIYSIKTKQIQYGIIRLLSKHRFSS
Outline: as §1

OR51B4 (Homo sapiens) = biological target: T8, OR51B4 (Homo sapiens) (UniProt Q9Y5P0)
T8 sequence (whole entry): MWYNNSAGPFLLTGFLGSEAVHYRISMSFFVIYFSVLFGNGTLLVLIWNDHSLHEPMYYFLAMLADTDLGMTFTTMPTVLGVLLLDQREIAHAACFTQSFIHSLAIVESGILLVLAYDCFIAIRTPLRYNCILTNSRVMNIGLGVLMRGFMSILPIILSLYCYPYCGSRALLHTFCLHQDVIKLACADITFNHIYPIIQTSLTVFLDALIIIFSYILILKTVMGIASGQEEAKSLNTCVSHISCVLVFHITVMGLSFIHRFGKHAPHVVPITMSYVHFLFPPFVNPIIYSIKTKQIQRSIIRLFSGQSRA
Outline: as §1

OR51B5 (Homo sapiens) = biological target: T9, OR51B5 (Homo sapiens) (UniProt Q9H339)
T9 sequence (whole entry): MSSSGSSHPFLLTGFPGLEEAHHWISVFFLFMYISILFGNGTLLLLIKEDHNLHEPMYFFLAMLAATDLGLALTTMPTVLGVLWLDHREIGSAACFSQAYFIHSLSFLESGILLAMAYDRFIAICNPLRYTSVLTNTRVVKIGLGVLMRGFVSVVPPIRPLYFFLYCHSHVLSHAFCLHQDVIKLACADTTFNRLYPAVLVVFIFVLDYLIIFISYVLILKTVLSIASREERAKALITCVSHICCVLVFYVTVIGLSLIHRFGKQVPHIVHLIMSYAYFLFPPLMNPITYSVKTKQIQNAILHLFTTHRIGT
Outline: as §1

OR51B6 (Homo sapiens) = biological target: T10, OR51B6 (Homo sapiens) (UniProt Q9H340)
T10 sequence (whole entry): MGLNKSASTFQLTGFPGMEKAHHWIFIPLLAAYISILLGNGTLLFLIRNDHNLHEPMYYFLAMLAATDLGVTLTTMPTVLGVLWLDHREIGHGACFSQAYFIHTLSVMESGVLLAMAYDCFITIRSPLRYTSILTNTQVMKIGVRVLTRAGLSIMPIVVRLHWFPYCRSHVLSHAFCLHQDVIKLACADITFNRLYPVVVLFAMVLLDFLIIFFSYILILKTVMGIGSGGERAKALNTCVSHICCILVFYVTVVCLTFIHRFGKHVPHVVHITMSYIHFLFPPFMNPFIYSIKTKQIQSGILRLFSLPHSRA
Outline: as §1

OR51D1 (Homo sapiens) = biological target: T11, OR51D1 (Homo sapiens) (UniProt Q8NGF3)
T11 sequence (whole entry): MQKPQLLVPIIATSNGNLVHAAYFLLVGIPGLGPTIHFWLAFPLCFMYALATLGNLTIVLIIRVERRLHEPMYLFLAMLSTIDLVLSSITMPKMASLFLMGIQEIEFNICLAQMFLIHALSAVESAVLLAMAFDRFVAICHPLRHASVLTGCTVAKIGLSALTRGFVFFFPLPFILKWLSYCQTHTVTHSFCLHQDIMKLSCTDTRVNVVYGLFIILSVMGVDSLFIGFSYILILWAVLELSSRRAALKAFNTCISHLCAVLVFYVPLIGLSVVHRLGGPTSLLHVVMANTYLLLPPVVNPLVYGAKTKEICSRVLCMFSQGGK
Outline: as §1

OR51E1 (Homo sapiens) = biological target: T12, OR51E1 (Homo sapiens) (UniProt Q8TCB6)
T12 sequence (whole entry): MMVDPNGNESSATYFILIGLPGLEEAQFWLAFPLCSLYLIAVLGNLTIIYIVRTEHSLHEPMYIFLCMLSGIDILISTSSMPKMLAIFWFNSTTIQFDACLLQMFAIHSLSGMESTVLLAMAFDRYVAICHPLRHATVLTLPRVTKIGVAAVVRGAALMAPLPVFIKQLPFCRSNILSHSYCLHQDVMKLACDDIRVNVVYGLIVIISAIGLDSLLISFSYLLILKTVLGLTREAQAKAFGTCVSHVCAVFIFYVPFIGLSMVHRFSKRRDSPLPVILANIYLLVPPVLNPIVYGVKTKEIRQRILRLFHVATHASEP
Outline: as §1

OR51E2 (Homo sapiens) = biological target: T13, OR51E2 (Homo sapiens) (UniProt Q9H255)
T13 sequence (whole entry): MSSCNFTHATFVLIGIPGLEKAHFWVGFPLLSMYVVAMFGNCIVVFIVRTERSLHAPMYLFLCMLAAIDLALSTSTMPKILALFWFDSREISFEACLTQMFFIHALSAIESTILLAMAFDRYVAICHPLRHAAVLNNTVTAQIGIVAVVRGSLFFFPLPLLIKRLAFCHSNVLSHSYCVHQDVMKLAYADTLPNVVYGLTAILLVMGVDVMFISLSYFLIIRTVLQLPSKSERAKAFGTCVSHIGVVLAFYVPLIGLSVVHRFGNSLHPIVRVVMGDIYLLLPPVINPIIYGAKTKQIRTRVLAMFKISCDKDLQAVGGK
Outline: as §1

OR51F2 (Homo sapiens) = biological target: T14, OR51F2 (Homo sapiens) (UniProt Q8NH61)
T14 sequence (whole entry): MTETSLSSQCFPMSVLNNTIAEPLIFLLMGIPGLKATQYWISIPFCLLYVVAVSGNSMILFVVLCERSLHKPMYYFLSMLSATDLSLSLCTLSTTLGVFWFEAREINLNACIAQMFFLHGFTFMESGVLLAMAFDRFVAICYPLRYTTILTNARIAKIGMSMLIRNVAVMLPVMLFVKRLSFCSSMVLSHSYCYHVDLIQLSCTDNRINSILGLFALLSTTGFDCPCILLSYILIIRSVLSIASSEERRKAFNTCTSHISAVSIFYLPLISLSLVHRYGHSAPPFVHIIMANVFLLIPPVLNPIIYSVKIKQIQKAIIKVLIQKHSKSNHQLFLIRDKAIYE
Outline: as §1

OR51G1 (Homo sapiens) = biological target: T15, OR51G1 (Homo sapiens) (UniProt Q8NGK1)
T15 sequence (whole entry): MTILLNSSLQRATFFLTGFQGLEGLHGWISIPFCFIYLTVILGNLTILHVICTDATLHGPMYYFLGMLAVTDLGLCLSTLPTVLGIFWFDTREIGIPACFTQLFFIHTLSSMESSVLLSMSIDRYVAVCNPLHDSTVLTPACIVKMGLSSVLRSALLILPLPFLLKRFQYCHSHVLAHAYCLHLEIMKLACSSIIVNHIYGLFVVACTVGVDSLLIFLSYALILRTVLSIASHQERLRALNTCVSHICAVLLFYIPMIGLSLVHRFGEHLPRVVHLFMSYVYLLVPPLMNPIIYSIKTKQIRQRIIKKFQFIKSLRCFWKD
Outline: as §1

OR51G2 (Homo sapiens) = biological target: T16, OR51G2 (Homo sapiens) (UniProt Q8NGK0)
T16 sequence (whole entry): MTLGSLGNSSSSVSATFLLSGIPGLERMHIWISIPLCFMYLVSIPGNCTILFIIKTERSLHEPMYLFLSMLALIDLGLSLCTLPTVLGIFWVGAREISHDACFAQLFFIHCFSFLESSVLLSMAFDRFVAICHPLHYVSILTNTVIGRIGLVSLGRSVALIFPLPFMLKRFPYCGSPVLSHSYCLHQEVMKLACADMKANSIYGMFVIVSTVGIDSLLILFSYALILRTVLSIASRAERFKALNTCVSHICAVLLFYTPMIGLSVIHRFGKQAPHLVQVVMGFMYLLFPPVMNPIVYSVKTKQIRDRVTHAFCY
Outline: as §1

OR51I1 (Homo sapiens) = biological target: T17, OR51I1 (Homo sapiens) (UniProt Q9H343)
T17 sequence (whole entry): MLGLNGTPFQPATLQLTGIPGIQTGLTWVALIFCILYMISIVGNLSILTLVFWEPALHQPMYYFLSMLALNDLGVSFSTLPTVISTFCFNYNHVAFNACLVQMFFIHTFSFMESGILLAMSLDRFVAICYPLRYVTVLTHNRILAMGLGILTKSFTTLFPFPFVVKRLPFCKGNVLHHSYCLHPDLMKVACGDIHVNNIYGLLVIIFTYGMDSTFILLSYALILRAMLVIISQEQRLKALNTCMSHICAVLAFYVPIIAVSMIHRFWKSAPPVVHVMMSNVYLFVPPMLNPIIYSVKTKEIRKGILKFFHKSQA
Outline: as §1

Measured: odorant receptor agonist call

Cc1cnc(C)c(C)n1
inactive: all assays above

CC(=O)O
inactive: OR51B5 (Homo sapiens)

CCC1OC(=O)C(O)=C1C (stereo not drawn)
inactive: all assays above

CCCCOCC(C)O (stereo not drawn)
inactive: OR51B5 (Homo sapiens)

CCCCCCCCCCCCCCCCCC(=O)[O-].[H+]
inactive: OR51B5 (Homo sapiens)

COc1ccc2[nH]cc(CCNC(C)=O)c2c1
inactive: OR51B5 (Homo sapiens)
